# thrombin 1536 – inhibitors of human thrombin | inhibition, % at 5 µM | hit rate 0.26% among 220,000 | P00734 | alpha-thrombin, Boc-VPR-AMC fluorogenic substrate cleavage;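 active = inhibition at or above 40%; inactive = inhibition below 40%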
#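 Test system: human alpha-thrombin; medium: pH 7.5 Tris-saline with Tween 20; times: reaction at room temperature; signal: AMC fluorescence at 355 nm excitation and 460 nm emission; also added: Boc-VPR-AMC substrate, 15 µM final; dosing: one concentration per compound, 5 µM, with 0.2% DMSO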
# Wee1 stabilizer – blocks degradation of human Wee1 kinase. HeLa Luc-Wee1K328M stability, luciferase luminescence; 100% = proteasome inhibitor MG132 effect. hit rate 1.2% among 220,000. reporter increase, % at 5 µM. P30291;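 active = activation above the mean of all tested compounds plus 3 SD, set per screening run, cut at about 8.8% in these data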;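 also: cells exposed to compound for 20 h before luminescence read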
# Target sequence (P30291 whole entry K328M): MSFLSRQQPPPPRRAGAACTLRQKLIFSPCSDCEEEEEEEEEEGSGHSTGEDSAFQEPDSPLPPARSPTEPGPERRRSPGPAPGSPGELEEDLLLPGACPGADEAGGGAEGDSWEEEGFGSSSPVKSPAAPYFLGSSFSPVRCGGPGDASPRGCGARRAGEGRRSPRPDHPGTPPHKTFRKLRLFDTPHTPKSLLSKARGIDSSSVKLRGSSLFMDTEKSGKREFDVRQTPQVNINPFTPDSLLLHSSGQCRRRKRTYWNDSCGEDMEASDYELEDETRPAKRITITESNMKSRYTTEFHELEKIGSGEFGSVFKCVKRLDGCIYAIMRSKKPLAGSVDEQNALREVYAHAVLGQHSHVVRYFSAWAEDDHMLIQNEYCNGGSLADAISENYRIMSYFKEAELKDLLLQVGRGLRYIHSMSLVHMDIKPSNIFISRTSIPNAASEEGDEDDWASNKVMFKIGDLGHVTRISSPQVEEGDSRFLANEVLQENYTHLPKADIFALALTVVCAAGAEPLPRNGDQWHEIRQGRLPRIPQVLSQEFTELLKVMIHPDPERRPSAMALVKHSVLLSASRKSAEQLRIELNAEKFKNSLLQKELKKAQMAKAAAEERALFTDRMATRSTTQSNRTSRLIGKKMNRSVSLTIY
# FXIIa inh 1536 – blocks human coagulation factor XIIa protease activity; P00748; purified FXIIa, Boc-QGR-AMC fluorogenic substrate, 2 h; inhibition, % at 5 µM; hit rate 0.3% among 220,000; AID 800; in the data active = inhibition above about 40%
# Platelet DG rel – modulates dense granule release in human platelets; inhibition, %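 (compounds screened at 7.5 µM in platelet-rich plasma)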; hit rate 0.22% among 300,000; human platelet-rich plasma, SFLLRN dense granule ATP release, luminescence;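 active = mean replicate score, as percent of positive control, at or above 50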
# FXIa inh 1536 – blocks human coagulation factor XIa protease activity; inhibition, % at 5 µM; P03951; purified FXIa, Boc-Glu-Ala-Arg-AMC fluorogenic substrate; AID 798; hit rate 0.14% among 220,000;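 active = inhibition of at least 40%; inactive = inhibition below 40%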;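 also: fluorescence of freed AMC excited at 355 nm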
# hK5 inh – blocks human kallikrein 5 protease activity; Q9Y337; recombinant hK5, fluorogenic AMC substrate cleavage; inhibition, % at 5 µM; hit rate 0.59% among 210,000; AID 873;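 active = inhibition of 40% or more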
# A number is an active result; 0 = inactive; - = not tested or not shown. Sampled rows, rich in hits. Any-hit rate of the full collection: about 1.8%.
SMILES,thrombin 1536,Wee1 stabilizer,FXIIa inh 1536,Platelet DG rel,FXIa inh 1536,hK5 inh
CC(C)COc1cccc(C(=O)NC(=S)Nc2cccc(NC(=O)c3ccccc3Cl)c2)c1,0,0,0,0,0,41.7
CCCOc1ccccc1Cn1c(=O)oc2ccccc21,-,-,-,0,-,-
O=C1CSC(c2cn(-c3ccccc3)nc2-c2cc3ccccc3oc2=O)N1Cc1ccco1 (stereo not drawn),0,0,0,0,0,153
CCC(C)C(=O)Nc1nnc(CCc2ccccc2)s1 (stereo not drawn),-,-,-,0,-,-
CC(C)c1nc(N2CCN(C(=O)c3ccccc3)CC2)c(C#N)c2c1COC(C)(C)C2,0,0,0,0,0,0
COc1ccc(S(=O)(=O)NCC(c2cccnc2)N2CCN(C)CC2)cc1OC (stereo not drawn),-,-,-,0,-,-
CN1C(=O)/C(=C2\SC(=S)N(C(CCC(=O)O)C(=O)O)C2=O)c2ccccc21 (stereo not drawn),104.0,0,0,0,0,63.9
COc1cccc(OCc2cc(C(=O)NC(C)c3cnn(C)c3C)no2)c1 (stereo not drawn),-,-,-,0,-,-
CCOCCCNC(=O)/C(C#N)=C/c1cc(OC)c(O)c([N+](=O)[O-])c1,0,0,0,0,0,0
CCOC(=O)c1cnc(-c2ccccc2)nc1Oc1ccc(Cl)c(Cl)c1,0,0,0,0,0,65
COc1ccccc1NS(=O)(=O)c1cccc(C(=O)NCC(c2ccc(F)cc2)N2CCOCC2)c1 (stereo not drawn),-,-,-,0,-,-
CNC(=O)COC(=O)c1cc(-c2ccco2)nc2ccccc12,0,0,51.3,0,0,0
CC(C)NC(=O)CSc1nc(-c2ccccc2)cs1,40,0,0,0,46,0
C=CCn1c(SCC(=O)NCc2ccco2)nnc1C1CCCCC1,-,-,-,0,-,-
COc1ccc(CNC(=O)c2c(-c3c(F)cccc3Cl)noc2C)cc1,-,-,-,0,-,-
N#Cc1c(NC(=O)C2CC(Cl)=CCC2C(=O)O)sc2c1CCCC2 (stereo not drawn),0,0,0,0,0,0
O=C1C=CC(=O)N1c1ccc(Sc2ccc([N+](=O)[O-])cc2)cc1,0,16.1,0,0,0,0
NS(=O)(=O)c1cccc(NC(=O)COC(=O)CCCc2c[nH]c3ccccc23)c1,0,0,0,0,0,0
COCCCNC(=O)CN(c1cc(C(F)(F)F)ccc1Cl)S(C)(=O)=O,0,10,0,0,0,0
Cc1cccc(Cn2cnc3c(NS(C)(=O)=O)c(C)c(C)cc32)c1,0,0,0,0,0,57.0
CCOc1ccc(-c2cc(N)n(S(=O)(=O)c3ccc(OC)c(OC)c3)n2)cc1,0,0,0,0,0,0
COc1ccc(NC(=O)CN2C(=O)C(C)SC(C)C2=O)c(OC)c1 (stereo not drawn),0,0,0,0,0,0
Cc1nnc(-c2ccc(Oc3ccc(Br)cc3)c([N+](=O)[O-])c2)o1,0,0,0,0,0,0
CC1CC(C)CN(c2nc(NCc3ccco3)nc(N)c2[N+](=O)[O-])C1 (stereo not drawn),0,11,0,0,0,0
CC(C)(C)c1ccc(C(=O)NN2C(=O)CSC2=S)cc1,0,11,0,0,0,0
SMILES,thrombin 1536,Wee1 stabilizer,FXIIa inh 1536,Platelet DG rel,FXIa inh 1536,hK5 inh
COC(=O)C1(Cc2ccc(O)cc2)OC(=O)C(O)=C1c1ccc(O)cc1 (stereo not drawn),0,-,0,0,0,0
COc1ccc(-n2c(O)c(C=Nc3ccccc3)c3ccccc3c2=O)cc1OC,0,0,0,0,0,0
CCCN1CCN(CCCNC(=O)c2ccc3c(Cl)c4c(nc3c2)CCCC4)CC1,-,-,-,0,-,-
O=C(Nc1ccccc1)O[C@@H]1C[C@H]2CCC(=O)N3CC[C@@H](C1)[C@@H]23,-,-,-,0,-,-
CN(C)S(=O)(=O)c1ccc(C(=O)Oc2cc(=O)[nH]c3ccccc23)cc1,40,0,0,0,0,0
O=C(CNC(=O)c1ccco1)OCC(=O)c1ccc(Cl)cc1,0,0,0,0,0,0
COc1ccc(NC(=O)C(NC(C)=O)C(=O)Nc2ccc(F)cc2)cc1 (stereo not drawn),-,-,-,0,-,-
CN(C(=O)COC(=O)/C=C/c1cn(-c2ccccc2)nc1-c1ccc2c(c1)OCCO2)C1CCS(=O)(=O)C1 (stereo not drawn),0,0,0,0,0,0
CCN1CCc2c(OCc3ccccc3)cccc2C1=O,0,0,0,0,0,0
CC1CC(=O)NN=C1c1ccc(N)c([N+](=O)[O-])c1 (stereo not drawn),0,0,0,60.9,0,0
Cc1ccccc1NC(=S)c1ccc2ccccc2n1,-,-,-,54.3,-,-
O=C(Cc1ccccc1)NC(NC(=S)Nc1cc(Cl)ccc1Cl)C(Cl)(Cl)Cl (stereo not drawn),0,0,103.2,0,0,0
CCOc1ccc(CN(CCO)CCO)cc1[N+](=O)[O-],0,9.0,0,0,0,0
CCOC(=O)C1(CCc2ccccc2)CCN(C(=O)c2cccc(C)n2)CC1,0,11,0,0,0,0
CC(C)Nc1nc(C#N)nc(NC(C)C)n1,102,0,0,0,0,97
Cc1ccc(C)c(S(=O)(=O)NCCCN2CCOCC2)c1,42,0,0,0,0,0
Cc1ccc(S(=O)(=O)N(C)C)cc1NC(=O)CCNC(=O)c1ccco1,-,-,-,0,-,-
CC(C)(/C=N/NC(=O)CSCc1ccc(Cl)cc1)CCC#N,0,0,0,0,0,0
COCCNc1nnc(SCC(=O)c2c[nH]c3ccccc23)s1,101,0,0,0,0,0
CCOc1ccc(CC(=O)NNC(=S)NC)cc1Br,0,0,0,0,0,0
CC1CCC(NC(=O)c2ccc3c(c2)S(=O)(=O)c2ccccc2C3=O)CC1 (stereo not drawn),-,-,-,0,-,-
O=C(CN1C(=O)c2cccc3cccc1c23)NCc1ccc2c(c1)OCO2,0,0,104.7,0,0,41.3
CCN(C(=O)COC(=O)c1cc(-c2ccccc2)nn1-c1ccccc1)C1CCS(=O)(=O)C1 (stereo not drawn),0,10.0,0,0,0,0
CCOc1ccccc1/C=N/Nc1ccnc(=O)[nH]1,-,-,-,0,-,-
CCOc1ccc(Nc2nc(N)c3ccccc3n2)cc1,-,-,-,90.5,-,-
SMILES,thrombin 1536,Wee1 stabilizer,FXIIa inh 1536,Platelet DG rel,FXIa inh 1536,hK5 inh
CCCn1c(=N)n(CC(=O)c2cccs2)c2ccccc21,0,0,0,0,0,0
Cc1ccc(OCC(=O)N2CCC(N3CCCCCC3)CC2)cc1,42,0,0,0,0,0
O=C(NN=C1C2CC3CC1CC(Cl)(C3)C2)c1ccccn1,0,9.7,0,0,0,0
COC(=O)C(CC(C)C)NC(=O)/C=C/c1ccccc1Cl (stereo not drawn),0,10,0,0,0,0
O=C(OCC(=O)N1CCc2ccccc21)c1ccccn1,0,0,0,0,0,0
CCOc1cccc(Nc2cc3n(c(=O)n2)CCc2cc(OC)c(OC)cc2-3)c1,0,0,0,0,0,0
O=C(Nc1nc(-c2ccccc2)cs1)c1ccc(S(=O)(=O)N2CCc3ccccc32)cc1,0,0,0,0,59,0
CCOc1ccc(N(CC(=O)NCCc2ccccc2)C(=O)CCC(=O)Nc2nccs2)cc1,-,-,-,0,-,-
CCOc1ccc(C(=O)n2cnnc2N)cc1,0,0,0,0,0,41
Cc1ccc(OC(F)F)c(NC(=O)Nc2cccc(C(F)(F)F)c2)c1,0,0,0,0,0,56
CN(C(=O)Cn1nnc(-c2cccc(C(F)(F)F)c2)n1)C1CCCCC1,0,0,0,70,0,0
